In test [1] the test system is Mus musculus. The test can be described thus: Neurotoxicity in albino mouse assessed as animal in lateral position at 10 mg/kg, ip administered 1 hr prior to ethanol challenge measured after 30 mins. The class given is functional. The conditions noted are these: route intraperitoneal.
For test [2], the system named is Mus musculus. The test is described as follows: Antidepressant activity in albino mouse assessed as decrease in immobility time at 10 mg/kg, ip after 60 mins by forced-swimming test relative to untreated control. The class given is functional. Also noted: scale not given: the % may be the effect or the level left. The conditions noted are these: route intraperitoneal. The method, boiled down:
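Albino mice given 10 mg/kg ip; forced swim in a vertical Plexiglas cylinder of water at 25 °C for 15 min, immobility plateauing after 5–6 min; % immobility calculated; mice dried in a heated enclosure (32 °C) afterwards.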

Consider five compounds from ChEMBL document CHEMBL1139403, “Syntheses and anti-depressant activity of 5-amino-1, 3, 4-thiadiazole-2-thiol imines and thiobenzyl derivatives” (2008).

For the compound `COc1ccc(/C=C/C(=N\c2nnc(SCc3ccc(Cl)cc3)s2)c2ccc(Cl)cc2)cc1`, the figures for the Activity with Mus musculus [1] and in the test with Mus musculus [2] were under 50% and 84.23%, respectively.
In the case of `COc1ccc(/C=C/C(=N\c2nnc(SCc3ccccc3)s2)c2ccc(Cl)cc2)cc1`, the figures for the Activity in the test on Mus musculus [1] and in the test with Mus musculus [2] were under 50% and 77.99%, respectively.
On to `Clc1ccc(/C=C/C(=N\c2nnc(SCc3ccccc3)s2)c2ccc(Cl)cc2)cc1`, for which, in the test on Mus musculus [1], the Activity is given as under 50%.
In the case of `Clc1ccc(/C=C/C(=N\c2nnc(SCc3ccc(Cl)cc3)s2)c2ccc(Cl)cc2)cc1`, the values for the Activity in the test with Mus musculus [1] and in the test on Mus musculus [2] were under 50% and 87.57%, respectively.
The like results for `CN(C)CCCN1c2ccccc2CCc2ccccc21` [IMIPRAMINE] were, in that order, under 50% and 82%.
